Values after ≈ are worked out from the molar mass of the structure shown.
system: Staphylococcus aureus; experiment: Antibacterial activity against Staphylococcus aureus 209 after 24 hrs by two-fold serial dilution method; type: functional; conditions: Staphylococcus aureus, 209, 24 h
How it was run: (§1)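 Broth microdilution in Mueller-Hinton broth. Bacteria grown to mid-log phase, diluted 1000-fold, and inoculated at 10⁵ CFU/mL. Test compounds in DMSO, final DMSO not above 0.05%, final concentrations 64-0.5 µg/mL. Incubation 24 h at 37 °C, growth read as absorbance at 650 nm. MIC taken as the lowest concentration giving complete growth inhibition. Run three times.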

**Q.** With `N=C(N)N/N=C/c1cn(-c2ccc([N+](=O)[O-])cc2[N+](=O)[O-])nc1-c1ccccc1F` as the compound, how does the MIC read?
**A.** 8 µg/mL (≈ 19.4 µM)

**Q.** `N=C(N)N/N=C/c1cn(-c2ccc([N+](=O)[O-])cc2[N+](=O)[O-])nc1-c1ccccc1` was tested. Which MIC did it give?
**A.** 8 µg/mL (≈ 20.3 µM)

system: Staphylococcus aureus; experiment: Antibacterial activity against Staphylococcus aureus 503 after 24 hrs by two-fold serial dilution method; type: functional; conditions: Staphylococcus aureus, 503, 24 h; how it was run: as §1

**Q.** `N=C(N)N/N=C/c1cn(-c2ccc([N+](=O)[O-])cc2[N+](=O)[O-])nc1-c1ccccc1F` was tested. Which MIC did it give?
**A.** 8 µg/mL (≈ 19.4 µM)

**Q.** For `N=C(N)N/N=C/c1cn(-c2ccc([N+](=O)[O-])cc2[N+](=O)[O-])nc1-c1ccccc1`, which MIC is on record?
**A.** 8 µg/mL (≈ 20.3 µM)

system: Candida albicans; experiment: Antifungal activity against Candida albicans 7535 by two-fold serial dilution method; type: functional; conditions: not given

**Q.** For `N=C(N)N/N=C/c1cn(-c2ccc([N+](=O)[O-])cc2[N+](=O)[O-])nc1-c1ccccc1F`, which MIC is on record?
**A.** 4 µg/mL (≈ 9.7 µM)

**Q.** For `N=C(N)N/N=C/c1cn(-c2ccc([N+](=O)[O-])cc2[N+](=O)[O-])nc1-c1ccccc1`, which MIC is on record?
**A.** 4 µg/mL (≈ 10.1 µM)

system: Escherichia coli; experiment: Antibacterial activity against Escherichia coli KCTC 1924 after 24 hrs by two-fold serial dilution method; type: functional; conditions: KCTC 1924, 24 h
How it was run: (§2)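 Broth microdilution in Mueller-Hinton broth over final concentrations of 64–0.5. Bacteria were grown to mid-log phase and diluted 1000-fold, then inoculated at 10⁵ CFU/mL. Compounds were dissolved in DMSO, with final DMSO at most 0.05%. Plates were incubated 24 h at 37 °C and growth read as absorbance at 650 nm. MIC is the concentration giving complete growth inhibition. Three independent runs.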

**Q.** Which MIC does the source give for `N=C(N)N/N=C/c1cn(-c2ccc([N+](=O)[O-])cc2[N+](=O)[O-])nc1-c1ccccc1F` here?
**A.** 8 µg/mL (≈ 19.4 µM)

**Q.** With `N=C(N)N/N=C/c1cn(-c2ccc([N+](=O)[O-])cc2[N+](=O)[O-])nc1-c1ccccc1` as the compound, how does the MIC read?
**A.** 8 µg/mL (≈ 20.3 µM)

system: Staphylococcus aureus; experiment: Antibacterial activity against methicillin-resistant Staphylococcus aureus CCARM 3506 after 24 hrs by two-fold serial dilution method; type: functional; conditions: CCARM 3506, 24 h; how it was run: as §1

**Q.** How did the MIC turn out when `N=C(N)N/N=C/c1cn(-c2ccc([N+](=O)[O-])cc2[N+](=O)[O-])nc1-c1ccccc1F` was run?
**A.** 4 µg/mL (≈ 9.7 µM)

**Q.** For `N=C(N)N/N=C/c1cn(-c2ccc([N+](=O)[O-])cc2[N+](=O)[O-])nc1-c1ccccc1`, which MIC is on record?
**A.** 8 µg/mL (≈ 20.3 µM)

system: Staphylococcus aureus; experiment: Antibacterial activity against quinolone-resistant Staphylococcus aureus CCARM 3519 after 24 hrs by two-fold serial dilution method; type: functional; conditions: CCARM 3519, 24 h; how it was run: as §1

**Q.** How did the MIC turn out when `N=C(N)N/N=C/c1cn(-c2ccc([N+](=O)[O-])cc2[N+](=O)[O-])nc1-c1ccccc1F` was run?
**A.** 8 µg/mL (≈ 19.4 µM)

**Q.** How did the MIC turn out when `N=C(N)N/N=C/c1cn(-c2ccc([N+](=O)[O-])cc2[N+](=O)[O-])nc1-c1ccccc1` was run?
**A.** 8 µg/mL (≈ 20.3 µM)

system: Staphylococcus aureus; experiment: Antibacterial activity against methicillin-resistant Staphylococcus aureus CCARM 3167 after 24 hrs by two-fold serial dilution method; type: functional; conditions: CCARM 3167, 24 h; how it was run: as §1

**Q.** Which MIC does the source give for `N=C(N)N/N=C/c1cn(-c2ccc([N+](=O)[O-])cc2[N+](=O)[O-])nc1-c1ccccc1F` here?
**A.** 8 µg/mL (≈ 19.4 µM)

**Q.** `N=C(N)N/N=C/c1cn(-c2ccc([N+](=O)[O-])cc2[N+](=O)[O-])nc1-c1ccccc1` was tested. Which MIC did it give?
**A.** 8 µg/mL (≈ 20.3 µM)

system: Pseudomonas aeruginosa; experiment: Antibacterial activity against Pseudomonas aeruginosa 2004 after 24 hrs by two-fold serial dilution method; type: functional; conditions: Pseudomonas aeruginosa, 2004, 24 h; how it was run: as §2

**Q.** For `N=C(N)N/N=C/c1cn(-c2ccc([N+](=O)[O-])cc2[N+](=O)[O-])nc1-c1ccccc1F`, which MIC is on record?
**A.** > 64 µg/mL

**Q.** How did the MIC turn out when `N=C(N)N/N=C/c1cn(-c2ccc([N+](=O)[O-])cc2[N+](=O)[O-])nc1-c1ccccc1` was run?
**A.** > 64 µg/mL

system: Salmonella typhimurium; experiment: Antibacterial activity against Salmonella typhimurium 2421 after 24 hrs by two-fold serial dilution method; type: functional, Salmonella enterica subsp. enterica serovar Typhimurium; conditions: Salmonella enterica, 2421, 24 h; how it was run: as §2

**Q.** How did the MIC turn out when `N=C(N)N/N=C/c1cn(-c2ccc([N+](=O)[O-])cc2[N+](=O)[O-])nc1-c1ccccc1F` was run?
**A.** 16 µg/mL (≈ 38.8 µM)

**Q.** With `N=C(N)N/N=C/c1cn(-c2ccc([N+](=O)[O-])cc2[N+](=O)[O-])nc1-c1ccccc1` as the compound, how does the MIC read?
**A.** 16 µg/mL (≈ 40.6 µM)

system: Staphylococcus aureus; experiment: Antibacterial activity against quinolone-resistant Staphylococcus aureus CCARM 3505 after 24 hrs by two-fold serial dilution method; type: functional; conditions: CCARM 3505, 24 h; how it was run: as §1

**Q.** With `N=C(N)N/N=C/c1cn(-c2ccc([N+](=O)[O-])cc2[N+](=O)[O-])nc1-c1ccccc1F` as the compound, how does the MIC read?
**A.** 8 µg/mL (≈ 19.4 µM)

**Q.** For `N=C(N)N/N=C/c1cn(-c2ccc([N+](=O)[O-])cc2[N+](=O)[O-])nc1-c1ccccc1`, which MIC is on record?
**A.** 8 µg/mL (≈ 20.3 µM)

system: Pseudomonas aeruginosa; experiment: Antibacterial activity against Pseudomonas aeruginosa 2742 after 24 hrs by two-fold serial dilution method; type: functional; conditions: Pseudomonas aeruginosa, 2742, 24 h; how it was run: as §2

**Q.** How did the MIC turn out when `N=C(N)N/N=C/c1cn(-c2ccc([N+](=O)[O-])cc2[N+](=O)[O-])nc1-c1ccccc1F` was run?
**A.** > 64 µg/mL

**Q.** `N=C(N)N/N=C/c1cn(-c2ccc([N+](=O)[O-])cc2[N+](=O)[O-])nc1-c1ccccc1` was tested. Which MIC did it give?
**A.** > 64 µg/mL

system: Mus musculus; experiment: Antiinflammatory activity in mouse assessed as inhibition of xylene-induced ear edema at 50 mg/kg, ip administered 30 mins before xylene challenge relative to control; type: functional; conditions: not given
How it was run: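 Mice received compound freshly dissolved in DMSO, 50 mg/kg ip at 0.05 mL/20 g body weight; vehicle controls got DMSO alone. After 30 min, 20 µL xylene was applied to the right ear. After a further 30 min, 7 mm plugs were cut from treated and untreated ears and edema taken as their weight difference. Result is % edema reduction versus vehicle controls.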

**Q.** With `N=C(N)N/N=C/c1cn(-c2ccc([N+](=O)[O-])cc2[N+](=O)[O-])nc1-c1ccccc1F` as the compound, how does the inhibition in vivo at 50 mg/kg read?
**A.** 87.2%

**Q.** With `N=C(N)N/N=C/c1cn(-c2ccc([N+](=O)[O-])cc2[N+](=O)[O-])nc1-c1ccccc1` as the compound, how does the inhibition in vivo at 50 mg/kg read?
**A.** 86.9%

system: Streptococcus mutans; experiment: Antibacterial activity against Streptococcus mutans 3065 after 24 hrs by two-fold serial dilution method; type: functional; conditions: Streptococcus mutans, 3065, 24 h; how it was run: as §2

**Q.** With `N=C(N)N/N=C/c1cn(-c2ccc([N+](=O)[O-])cc2[N+](=O)[O-])nc1-c1ccccc1F` as the compound, how does the MIC read?
**A.** 16 µg/mL (≈ 38.8 µM)

**Q.** Which MIC does the source give for `N=C(N)N/N=C/c1cn(-c2ccc([N+](=O)[O-])cc2[N+](=O)[O-])nc1-c1ccccc1` here?
**A.** 16 µg/mL (≈ 40.6 µM)

system: Staphylococcus aureus; experiment: Antibacterial activity against Staphylococcus aureus RN4220 after 24 hrs by two-fold serial dilution method; type: functional; conditions: RN4220, 24 h; how it was run: as §1

**Q.** How did the MIC turn out when `N=C(N)N/N=C/c1cn(-c2ccc([N+](=O)[O-])cc2[N+](=O)[O-])nc1-c1ccccc1F` was run?
**A.** 8 µg/mL (≈ 19.4 µM)

**Q.** `N=C(N)N/N=C/c1cn(-c2ccc([N+](=O)[O-])cc2[N+](=O)[O-])nc1-c1ccccc1` was tested. Which MIC did it give?
**A.** 8 µg/mL (≈ 20.3 µM)

system: Escherichia coli; experiment: Antibacterial activity against Escherichia coli CCARM 1356 after 24 hrs by two-fold serial dilution method; type: functional; conditions: CCARM 1356, 24 h; how it was run: as §2

**Q.** For `N=C(N)N/N=C/c1cn(-c2ccc([N+](=O)[O-])cc2[N+](=O)[O-])nc1-c1ccccc1F`, which MIC is on record?
**A.** 16 µg/mL (≈ 38.8 µM)

**Q.** `N=C(N)N/N=C/c1cn(-c2ccc([N+](=O)[O-])cc2[N+](=O)[O-])nc1-c1ccccc1` was tested. Which MIC did it give?
**A.** 16 µg/mL (≈ 40.6 µM)

From ChEMBL document CHEMBL3627681, “Synthesis and biological evaluation of 1,3-diaryl pyrazole derivatives as potential antibacterial and anti-inflammatory agents” (2015)
